The target in assay [1] is T1, Polyunsaturated fatty acid 5-lipoxygenase (Homo sapiens, UniProt P09917).
T1 sequence (P09917 whole entry): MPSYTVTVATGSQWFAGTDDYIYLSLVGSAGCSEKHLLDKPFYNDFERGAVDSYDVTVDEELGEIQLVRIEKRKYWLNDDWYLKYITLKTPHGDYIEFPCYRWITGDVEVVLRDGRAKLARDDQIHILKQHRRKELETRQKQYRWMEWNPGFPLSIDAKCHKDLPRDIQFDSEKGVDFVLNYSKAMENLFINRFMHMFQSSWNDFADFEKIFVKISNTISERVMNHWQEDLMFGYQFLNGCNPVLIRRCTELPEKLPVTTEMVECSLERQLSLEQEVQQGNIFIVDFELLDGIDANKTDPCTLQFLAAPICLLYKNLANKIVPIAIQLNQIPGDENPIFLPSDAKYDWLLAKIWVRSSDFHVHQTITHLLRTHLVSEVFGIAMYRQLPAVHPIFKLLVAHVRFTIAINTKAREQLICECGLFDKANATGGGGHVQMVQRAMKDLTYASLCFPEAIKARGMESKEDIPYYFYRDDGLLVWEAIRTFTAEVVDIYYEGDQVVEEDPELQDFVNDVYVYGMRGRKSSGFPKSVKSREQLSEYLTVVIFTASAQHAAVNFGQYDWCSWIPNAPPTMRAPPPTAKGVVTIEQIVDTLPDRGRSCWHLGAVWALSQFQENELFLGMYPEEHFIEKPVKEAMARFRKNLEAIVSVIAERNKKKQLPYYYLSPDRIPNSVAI
The assay is described as follows: Inhibition of human leukocyte 5-lipoxygenase by UV-visible spectrophotometry.

Assay [2] can be described thus: Inhibition of soybean 15-lipoxygenase-1 by UV-visible spectrophotometry. More on the design: species or system Glycine max. The essentials: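 Soybean 15-LOX-1 (~2 nM) was assayed in 100 mM borate pH 9.2, 0.01% Triton X-100, 10 μM AA, stirred 2 mL at 23°C. Conjugated diene was read at 234 nm.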
The target in assay [3] is T2, Polyunsaturated fatty acid lipoxygenase ALOX15 (Homo sapiens, UniProt P16050).
T2 sequence (P16050 whole entry): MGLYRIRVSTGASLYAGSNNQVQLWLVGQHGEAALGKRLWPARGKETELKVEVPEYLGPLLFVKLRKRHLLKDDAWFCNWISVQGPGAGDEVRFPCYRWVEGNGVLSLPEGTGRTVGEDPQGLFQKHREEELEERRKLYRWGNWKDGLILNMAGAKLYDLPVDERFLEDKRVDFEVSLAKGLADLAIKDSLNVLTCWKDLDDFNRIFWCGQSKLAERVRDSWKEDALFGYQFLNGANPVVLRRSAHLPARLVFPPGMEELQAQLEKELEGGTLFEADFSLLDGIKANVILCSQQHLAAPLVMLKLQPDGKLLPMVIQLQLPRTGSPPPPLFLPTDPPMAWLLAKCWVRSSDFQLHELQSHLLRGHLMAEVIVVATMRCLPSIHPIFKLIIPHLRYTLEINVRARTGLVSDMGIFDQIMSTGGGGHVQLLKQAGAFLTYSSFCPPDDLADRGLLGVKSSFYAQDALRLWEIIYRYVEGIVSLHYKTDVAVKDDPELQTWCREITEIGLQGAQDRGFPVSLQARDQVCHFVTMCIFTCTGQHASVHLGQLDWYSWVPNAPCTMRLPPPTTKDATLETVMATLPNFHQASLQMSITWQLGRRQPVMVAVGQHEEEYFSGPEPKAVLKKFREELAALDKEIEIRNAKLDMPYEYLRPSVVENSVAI
The assay is described as follows: Inhibition of human reticulocyte 15-lipoxygenase-1 by UV-visible spectrophotometry. The essentials:
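Purified h15-LOX-1 (~60 nM total protein) in stirred 2 mL reactions at 23°C, 25 mM HEPES pH 7.5, 0.01% Triton X-100, 10 μM AA. Rate followed as conjugated diene formation at 234 nm. IC50 from at least five inhibitor concentrations by hyperbolic saturation fit, triplicate. Weak inhibitors approximated from one-point screen at 25 μM (triplicate).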

The target in assay [4] is T3, Polyunsaturated fatty acid lipoxygenase ALOX12 (Homo sapiens, UniProt P18054).
T3 sequence (P18054 whole entry): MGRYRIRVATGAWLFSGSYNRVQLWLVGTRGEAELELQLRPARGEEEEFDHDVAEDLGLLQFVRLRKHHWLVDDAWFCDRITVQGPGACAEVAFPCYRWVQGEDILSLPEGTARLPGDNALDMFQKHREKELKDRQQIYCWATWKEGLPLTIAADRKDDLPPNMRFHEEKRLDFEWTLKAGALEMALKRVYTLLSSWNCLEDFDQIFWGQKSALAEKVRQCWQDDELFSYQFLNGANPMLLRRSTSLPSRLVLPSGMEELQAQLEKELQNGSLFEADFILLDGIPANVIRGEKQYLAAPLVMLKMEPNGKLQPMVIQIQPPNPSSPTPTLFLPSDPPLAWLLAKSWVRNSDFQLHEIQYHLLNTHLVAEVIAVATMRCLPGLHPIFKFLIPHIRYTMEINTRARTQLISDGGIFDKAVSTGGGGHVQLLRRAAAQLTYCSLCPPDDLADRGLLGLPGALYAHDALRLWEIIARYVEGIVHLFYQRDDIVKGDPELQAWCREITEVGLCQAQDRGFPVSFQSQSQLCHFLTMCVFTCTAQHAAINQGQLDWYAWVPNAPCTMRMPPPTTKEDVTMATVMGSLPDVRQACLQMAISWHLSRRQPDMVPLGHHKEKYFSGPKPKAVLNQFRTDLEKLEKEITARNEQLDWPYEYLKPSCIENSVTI
Nature of the assay: Inhibition of human platelet 12-lipoxygenase by UV-visible spectrophotometry. The procedure, abridged:
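h12-LOX (~100 nM total protein) in 25 mM HEPES pH 8.0, 0.01% Triton X-100, 10 μM AA, run as stirred 2 mL reactions at 23°C. Diene formation was read at 234 nm.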

The target in assay [5] is T4, Polyunsaturated fatty acid lipoxygenase ALOX15B (Homo sapiens, UniProt O15296).
T4 sequence (O15296 whole entry): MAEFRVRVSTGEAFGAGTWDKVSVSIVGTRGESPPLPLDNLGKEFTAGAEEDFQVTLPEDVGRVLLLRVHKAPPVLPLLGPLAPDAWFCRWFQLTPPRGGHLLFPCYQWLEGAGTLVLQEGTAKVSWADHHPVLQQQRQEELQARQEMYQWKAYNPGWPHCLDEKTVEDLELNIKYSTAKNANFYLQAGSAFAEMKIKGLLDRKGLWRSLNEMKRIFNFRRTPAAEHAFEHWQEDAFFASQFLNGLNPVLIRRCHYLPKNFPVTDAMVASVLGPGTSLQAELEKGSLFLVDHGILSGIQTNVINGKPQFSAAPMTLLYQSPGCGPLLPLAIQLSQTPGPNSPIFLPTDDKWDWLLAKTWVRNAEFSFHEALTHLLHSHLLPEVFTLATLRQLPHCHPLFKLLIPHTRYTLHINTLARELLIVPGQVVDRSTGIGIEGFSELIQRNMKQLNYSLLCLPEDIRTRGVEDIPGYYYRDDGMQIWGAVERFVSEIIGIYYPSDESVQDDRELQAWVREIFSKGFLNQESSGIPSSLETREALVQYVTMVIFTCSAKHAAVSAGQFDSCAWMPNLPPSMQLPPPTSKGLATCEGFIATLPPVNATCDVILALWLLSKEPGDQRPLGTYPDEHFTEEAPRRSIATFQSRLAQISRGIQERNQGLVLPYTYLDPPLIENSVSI
Nature of the assay: Inhibition of human reticulocyte 15-lipoxygenase-2 by UV-visible spectrophotometry. The conditions noted are these: in the assay text read “epithelial” for “reticulocyte”. The essentials:
(§1)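 Enzyme was h15-LOX-2 (~200 nM) or rabbit 15-LOX (~50 nM), in 25 mM HEPES pH 7.5, 0.01% Triton X-100, 10 μM AA, stirred 2 mL at 23°C. Product was monitored at 234 nm.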

For assay [6], the target named is T5, Polyunsaturated fatty acid lipoxygenase ALOX15 (Oryctolagus cuniculus, UniProt P12530).
T5 sequence (P12530 whole entry): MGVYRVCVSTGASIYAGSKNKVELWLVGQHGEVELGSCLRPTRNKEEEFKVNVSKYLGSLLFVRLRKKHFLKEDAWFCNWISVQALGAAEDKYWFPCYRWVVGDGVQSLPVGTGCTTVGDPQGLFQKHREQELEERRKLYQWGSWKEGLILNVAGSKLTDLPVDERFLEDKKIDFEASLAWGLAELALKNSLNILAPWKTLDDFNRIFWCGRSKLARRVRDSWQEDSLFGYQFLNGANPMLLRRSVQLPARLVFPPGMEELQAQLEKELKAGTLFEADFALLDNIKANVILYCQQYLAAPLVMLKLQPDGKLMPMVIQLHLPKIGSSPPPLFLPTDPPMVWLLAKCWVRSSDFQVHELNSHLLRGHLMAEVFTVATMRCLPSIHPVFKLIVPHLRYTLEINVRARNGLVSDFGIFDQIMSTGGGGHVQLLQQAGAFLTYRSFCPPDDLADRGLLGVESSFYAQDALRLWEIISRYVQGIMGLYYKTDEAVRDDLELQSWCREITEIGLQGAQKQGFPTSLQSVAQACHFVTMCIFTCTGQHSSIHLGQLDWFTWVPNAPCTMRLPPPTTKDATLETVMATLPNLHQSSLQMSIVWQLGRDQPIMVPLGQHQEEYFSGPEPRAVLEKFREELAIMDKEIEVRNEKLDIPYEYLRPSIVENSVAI
Nature of the assay: Inhibition of rabbit reticulocyte 15-LOX by UV-visible spectrophotometry. The procedure, abridged: as §1

For assay [7], the target named is T6, Polyunsaturated fatty acid lipoxygenase ALOX12 (Homo sapiens) (UniProt P18054).
T6 sequence (whole entry): T3 sequence (P18054 whole entry)

Assay [8] concerns the target T6, Polyunsaturated fatty acid lipoxygenase ALOX12 (Homo sapiens). This is another data set of the same source.
The subject of the next assay is Glycine max. Nature of the assay: Irreversible inhibition of soybean 15-lipoxygenase-1. The essentials:
(§2)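 Time-dependent inactivation: h15-LOX-1 or s15-LOX-1 was incubated on ice with neat oxo-lipid oil (no solvent) at ≥5 concentrations for varied times. Residual activity was then measured under the UV 234 nm assay conditions for each enzyme and compared with an enzyme-only control. ka was taken as the slope of ln(% activity) versus time, and Ki and k2 from a replot of ka versus [I].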

In assay [9] the target is T2, Polyunsaturated fatty acid lipoxygenase ALOX15. Nature of the assay: Irreversible inhibition of human reticulocyte 15-lipoxygenase-1 by assessed as equilibrium inhibitor constant. The procedure, abridged:
as §2

Activity calls are given as the source filed them. The calls are words filed in the database; no cut-off is given here.

As usually defined, the IC50 is the midpoint of a concentration-inhibition curve. Regarding `CCCCC/C=C\C/C=C\C/C=C\C=C\C(=O)CCCC(=O)O` [5-OXO-ETE], the IC50 result in assay [1] was “Not Active”; in assay [2] it was more than 100 µM; in [3], more than 25 µM; in [4], 15 µM; in assay [5], more than 100 µM; in [6], more than 25 µM.

Turning to `CCCCCC(=O)/C=C/C=C\C/C=C\C/C=C\CCCC(=O)O`, the IC50 in [1] (read-out: IC50) is more than 100 µM; in assay [2], more than 100 µM; in assay [3], more than 25 µM; in assay [4], 1 µM; in assay [5], more than 100 µM; in assay [6], more than 50 µM. Also, the Kiuc in assay [7] is 2.1 µM. This compound also returned a Kic in assay [8] of 0.087 µM.

For the compound `CCCCCC(=O)/C=C/C=C\CCCCCCCC(=O)O`, the IC50 in [1] (read-out: IC50), in [2], in [3], in [4], in assay [5] and in [6] was more than 100 µM each time. In the assay on Glycine max, the inhibition entry is “inactive”.

Regarding `CCCCC/C=C\CC(=O)/C=C/C=C\C/C=C\CCCC(=O)O`, the IC50 in assay [1] (read-out: IC50) is more than 50 µM; in assay [2], more than 100 µM; in assay [3], 3 µM; in assay [4], 8 µM; in assay [5] it was more than 100 µM; in assay [6], more than 50 µM. In addition, in assay [9], the Ki is 36.8 µM.

The values are drawn from ChEMBL document CHEMBL3352671, “Inhibitory and mechanistic investigations of oxo-lipids with human lipoxygenase isozymes” (Bioorg Med Chem, 2014).
